From ChEMBL document CHEMBL5058577, “EUbOPEN Chemogenomics Library 2 (Multiplex)” (2022)

Test system: Fibroblast
Assay: Multiplex assay against human fibroblast
Type: toxicity, cell-based
Method in brief: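 On a CQ1 microscope at 37°C and 5% CO2, live cells were imaged after compound addition. They had been stained at seeding with Hoechst33342, BioTracker Green Microtubule Cytoskeleton Dye, MitoTracker Red and Annexin V Alexa Fluor 680. CellPathfinder machine-learning gating assigned cells to Hoechst high-intensity objects or normal cells, normal cells to healthy, pyknosed or fragmented nuclei, and pyknosed cells to mitotic or apoptotic. Tubulin, mitochondrial-mass and membrane-permeability phenotypes are per cents of healthy-nucleus cells.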

[1] = 12 h, 1 µM, compound concentration 1 uM, replicate 1
[2] = 12 h, 1 µM, compound concentration 1 uM, replicate 2
[3] = 12 h, 10 µM, compound concentration 10 uM, replicate 1
[4] = 12 h, 10 µM, compound concentration 10 uM, replicate 2
[5] = 24 h, 1 µM, compound concentration 1 uM, replicate 1
[6] = 24 h, 1 µM, compound concentration 1 uM, replicate 2
[7] = 24 h, 10 µM, compound concentration 10 uM, replicate 1
[8] = 24 h, 10 µM, compound concentration 10 uM, replicate 2
[9] = 48 h, 1 µM, compound concentration 1 uM, replicate 1
[10] = 48 h, 1 µM, compound concentration 1 uM, replicate 2
[11] = 48 h, 10 µM, compound concentration 10 uM, replicate 1
[12] = 48 h, 10 µM, compound concentration 10 uM, replicate 2

O=C(Nc1cc(-c2ccccc2)nn1-c1ccccc1F)c1ccc([N+](=O)[O-])cc1
Population Apoptotic (%) [1]: 28%
Population Fragmented Nuclei (%) [1]: 17%
Population Healthy Nuclei (%) [1]: 71%
Population Hoechst High Intensity Objects (%) [1]: 2%
Population Membrane Permeable-Phenotype (%) [1]: 1%
Population Mitochondria Different-Phenotype (%) [1]: 1%
Population Mitotic Cells (%) [1]: 71%
Population Normal (%) [1]: 97%
Population Pyknosed Nuclei (%) [1]: 10%
Population Tubulin-Different-Phenotype (%) [1]: 22%
Total Cell Count [1]: 138
Population Apoptotic (%) [2]: 32%
Population Fragmented Nuclei (%) [2]: 19%
Population Healthy Nuclei (%) [2]: 55%
Population Hoechst High Intensity Objects (%) [2]: 8%
Population Membrane Permeable-Phenotype (%) [2]: 4%
Population Mitochondria Different-Phenotype (%) [2]: 9%
Population Mitotic Cells (%) [2]: 67%
Population Normal (%) [2]: 91%
Population Pyknosed Nuclei (%) [2]: 25%
Population Tubulin-Different-Phenotype (%) [2]: 53%
Total Cell Count [2]: 160
Population Apoptotic (%) [3]: 28%
Population Fragmented Nuclei (%) [3]: 10%
Population Healthy Nuclei (%) [3]: 66%
Population Hoechst High Intensity Objects (%) [3]: 2%
Population Membrane Permeable-Phenotype (%) [3]: 1%
Population Mitochondria Different-Phenotype (%) [3]: 4%
Population Mitotic Cells (%) [3]: 71%
Population Normal (%) [3]: 97%
Population Pyknosed Nuclei (%) [3]: 22%
Population Tubulin-Different-Phenotype (%) [3]: 48%
Total Cell Count [3]: 170
Population Apoptotic (%) [4]: 45%
Population Fragmented Nuclei (%) [4]: 25%
Population Healthy Nuclei (%) [4]: 47%
Population Hoechst High Intensity Objects (%) [4]: 6%
Population Membrane Permeable-Phenotype (%) [4]: 6%
Population Mitochondria Different-Phenotype (%) [4]: 3%
Population Mitotic Cells (%) [4]: 54%
Population Normal (%) [4]: 93%
Population Pyknosed Nuclei (%) [4]: 26%
Population Tubulin-Different-Phenotype (%) [4]: 77%
Total Cell Count [4]: 149
Population Apoptotic (%) [5]: 53%
Population Fragmented Nuclei (%) [5]: 16%
Population Healthy Nuclei (%) [5]: 74%
Population Hoechst High Intensity Objects (%) [5]: 2%
Population Membrane Permeable-Phenotype (%) [5]: 0%
Population Mitochondria Different-Phenotype (%) [5]: 0%
Population Mitotic Cells (%) [5]: 46%
Population Normal (%) [5]: 97%
Population Pyknosed Nuclei (%) [5]: 9%
Population Tubulin-Different-Phenotype (%) [5]: 18%
Total Cell Count [5]: 135
Population Apoptotic (%) [6]: 50%
Population Fragmented Nuclei (%) [6]: 25%
Population Healthy Nuclei (%) [6]: 53%
Population Hoechst High Intensity Objects (%) [6]: 7%
Population Membrane Permeable-Phenotype (%) [6]: 6%
Population Mitochondria Different-Phenotype (%) [6]: 2%
Population Mitotic Cells (%) [6]: 50%
Population Normal (%) [6]: 92%
Population Pyknosed Nuclei (%) [6]: 20%
Population Tubulin-Different-Phenotype (%) [6]: 52%
Total Cell Count [6]: 156
Population Apoptotic (%) [7]: 26%
Population Fragmented Nuclei (%) [7]: 7%
Population Healthy Nuclei (%) [7]: 76%
Population Hoechst High Intensity Objects (%) [7]: 4%
Population Membrane Permeable-Phenotype (%) [7]: 1%
Population Mitochondria Different-Phenotype (%) [7]: 7%
Population Mitotic Cells (%) [7]: 73%
Population Normal (%) [7]: 95%
Population Pyknosed Nuclei (%) [7]: 16%
Population Tubulin-Different-Phenotype (%) [7]: 49%
Total Cell Count [7]: 163
Population Apoptotic (%) [8]: 28%
Population Fragmented Nuclei (%) [8]: 28%
Population Healthy Nuclei (%) [8]: 53%
Population Hoechst High Intensity Objects (%) [8]: 6%
Population Membrane Permeable-Phenotype (%) [8]: 9%
Population Mitochondria Different-Phenotype (%) [8]: 1%
Population Mitotic Cells (%) [8]: 72%
Population Normal (%) [8]: 93%
Population Pyknosed Nuclei (%) [8]: 18%
Population Tubulin-Different-Phenotype (%) [8]: 69%
Total Cell Count [8]: 147
Population Apoptotic (%) [9]: 54%
Population Fragmented Nuclei (%) [9]: 23%
Population Healthy Nuclei (%) [9]: 67%
Population Hoechst High Intensity Objects (%) [9]: 7%
Population Membrane Permeable-Phenotype (%) [9]: 1%
Population Mitochondria Different-Phenotype (%) [9]: 0%
Population Mitotic Cells (%) [9]: 45%
Population Normal (%) [9]: 92%
Population Pyknosed Nuclei (%) [9]: 8%
Population Tubulin-Different-Phenotype (%) [9]: 18%
Total Cell Count [9]: 145
Population Apoptotic (%) [10]: 55%
Population Fragmented Nuclei (%) [10]: 30%
Population Healthy Nuclei (%) [10]: 53%
Population Membrane Permeable-Phenotype (%) [10]: 5%
Population Mitochondria Different-Phenotype (%) [10]: 4%
Population Mitotic Cells (%) [10]: 44%
Population Pyknosed Nuclei (%) [10]: 15%
Population Tubulin-Different-Phenotype (%) [10]: 54%
Total Cell Count [10]: 183
Population Apoptotic (%) [11]: 66%
Population Fragmented Nuclei (%) [11]: 16%
Population Healthy Nuclei (%) [11]: 70%
Population Hoechst High Intensity Objects (%) [11]: 7%
Population Membrane Permeable-Phenotype (%) [11]: 3%
Population Mitochondria Different-Phenotype (%) [11]: 3%
Population Mitotic Cells (%) [11]: 33%
Population Normal (%) [11]: 92%
Population Pyknosed Nuclei (%) [11]: 12%
Population Tubulin-Different-Phenotype (%) [11]: 55%
Total Cell Count [11]: 160
Population Apoptotic (%) [12]: 52%
Population Fragmented Nuclei (%) [12]: 31%
Population Healthy Nuclei (%) [12]: 54%
Population Hoechst High Intensity Objects (%) [12]: 5%
Population Membrane Permeable-Phenotype (%) [12]: 6%
Population Mitotic Cells (%) [12]: 47%
Population Normal (%) [12]: 94%
Population Pyknosed Nuclei (%) [12]: 14%
Population Tubulin-Different-Phenotype (%) [12]: 66%
Total Cell Count [12]: 153

COc1c(Nc2ccc(S(C)(=O)=O)nc2C)ncnc1OC1CCN(C(=O)OC(C)C)CC1 [ADP-597]
Population Apoptotic (%) [1]: 57%
Population Fragmented Nuclei (%) [1]: 14%
Population Healthy Nuclei (%) [1]: 71%
Population Hoechst High Intensity Objects (%) [1]: 3%
Population Membrane Permeable-Phenotype (%) [1]: 0%
Population Mitochondria Different-Phenotype (%) [1]: 10%
Population Mitotic Cells (%) [1]: 42%
Population Normal (%) [1]: 96%
Population Pyknosed Nuclei (%) [1]: 14%
Population Tubulin-Different-Phenotype (%) [1]: 34%
Total Cell Count [1]: 133
Population Apoptotic (%) [2]: 42%
Population Fragmented Nuclei (%) [2]: 27%
Population Healthy Nuclei (%) [2]: 40%
Population Hoechst High Intensity Objects (%) [2]: 4%
Population Membrane Permeable-Phenotype (%) [2]: 2%
Population Mitochondria Different-Phenotype (%) [2]: 7%
Population Mitotic Cells (%) [2]: 57%
Population Normal (%) [2]: 95%
Population Pyknosed Nuclei (%) [2]: 33%
Population Tubulin-Different-Phenotype (%) [2]: 27%
Total Cell Count [2]: 105
Population Apoptotic (%) [3]: 44%
Population Fragmented Nuclei (%) [3]: 21%
Population Healthy Nuclei (%) [3]: 58%
Population Hoechst High Intensity Objects (%) [3]: 2%
Population Membrane Permeable-Phenotype (%) [3]: 0%
Population Mitochondria Different-Phenotype (%) [3]: 15%
Population Mitotic Cells (%) [3]: 56%
Population Normal (%) [3]: 97%
Population Pyknosed Nuclei (%) [3]: 20%
Population Tubulin-Different-Phenotype (%) [3]: 54%
Total Cell Count [3]: 127
Population Apoptotic (%) [4]: 39%
Population Fragmented Nuclei (%) [4]: 43%
Population Healthy Nuclei (%) [4]: 27%
Population Membrane Permeable-Phenotype (%) [4]: 11%
Population Mitochondria Different-Phenotype (%) [4]: 14%
Population Mitotic Cells (%) [4]: 60%
Population Normal (%) [4]: 98%
Population Pyknosed Nuclei (%) [4]: 28%
Population Tubulin-Different-Phenotype (%) [4]: 77%
Total Cell Count [4]: 100
Population Apoptotic (%) [5]: 47%
Population Fragmented Nuclei (%) [5]: 17%
Population Healthy Nuclei (%) [5]: 67%
Population Hoechst High Intensity Objects (%) [5]: 4%
Population Membrane Permeable-Phenotype (%) [5]: 0%
Population Mitochondria Different-Phenotype (%) [5]: 1%
Population Mitotic Cells (%) [5]: 52%
Population Normal (%) [5]: 95%
Population Pyknosed Nuclei (%) [5]: 15%
Population Tubulin-Different-Phenotype (%) [5]: 27%
Total Cell Count [5]: 146
Population Apoptotic (%) [6]: 37%
Population Fragmented Nuclei (%) [6]: 25%
Population Healthy Nuclei (%) [6]: 50%
Population Hoechst High Intensity Objects (%) [6]: 10%
Population Membrane Permeable-Phenotype (%) [6]: 10%
Population Mitochondria Different-Phenotype (%) [6]: 2%
Population Mitotic Cells (%) [6]: 62%
Population Normal (%) [6]: 89%
Population Pyknosed Nuclei (%) [6]: 24%
Population Tubulin-Different-Phenotype (%) [6]: 48%
Total Cell Count [6]: 109
Population Apoptotic (%) [7]: 52%
Population Fragmented Nuclei (%) [7]: 20%
Population Healthy Nuclei (%) [7]: 60%
Population Hoechst High Intensity Objects (%) [7]: 5%
Population Membrane Permeable-Phenotype (%) [7]: 0%
Population Mitochondria Different-Phenotype (%) [7]: 5%
Population Mitotic Cells (%) [7]: 47%
Population Normal (%) [7]: 94%
Population Pyknosed Nuclei (%) [7]: 18%
Population Tubulin-Different-Phenotype (%) [7]: 41%
Total Cell Count [7]: 131
Population Apoptotic (%) [8]: 27%
Population Fragmented Nuclei (%) [8]: 49%
Population Healthy Nuclei (%) [8]: 31%
Population Hoechst High Intensity Objects (%) [8]: 6%
Population Membrane Permeable-Phenotype (%) [8]: 10%
Population Mitochondria Different-Phenotype (%) [8]: 3%
Population Mitotic Cells (%) [8]: 72%
Population Normal (%) [8]: 93%
Population Pyknosed Nuclei (%) [8]: 19%
Population Tubulin-Different-Phenotype (%) [8]: 75%
Total Cell Count [8]: 99
Population Apoptotic (%) [9]: 64%
Population Fragmented Nuclei (%) [9]: 25%
Population Healthy Nuclei (%) [9]: 63%
Population Hoechst High Intensity Objects (%) [9]: 2%
Population Membrane Permeable-Phenotype (%) [9]: 0%
Population Mitochondria Different-Phenotype (%) [9]: 4%
Population Mitotic Cells (%) [9]: 35%
Population Normal (%) [9]: 97%
Population Pyknosed Nuclei (%) [9]: 11%
Population Tubulin-Different-Phenotype (%) [9]: 30%
Total Cell Count [9]: 152
Population Apoptotic (%) [10]: 42%
Population Fragmented Nuclei (%) [10]: 28%
Population Healthy Nuclei (%) [10]: 51%
Population Hoechst High Intensity Objects (%) [10]: 9%
Population Membrane Permeable-Phenotype (%) [10]: 2%
Population Mitochondria Different-Phenotype (%) [10]: 0%
Population Mitotic Cells (%) [10]: 57%
Population Normal (%) [10]: 90%
Population Pyknosed Nuclei (%) [10]: 20%
Population Tubulin-Different-Phenotype (%) [10]: 59%
Total Cell Count [10]: 102
Population Apoptotic (%) [11]: 73%
Population Fragmented Nuclei (%) [11]: 29%
Population Healthy Nuclei (%) [11]: 58%
Population Hoechst High Intensity Objects (%) [11]: 8%
Population Membrane Permeable-Phenotype (%) [11]: 0%
Population Mitochondria Different-Phenotype (%) [11]: 20%
Population Mitotic Cells (%) [11]: 26%
Population Normal (%) [11]: 91%
Population Pyknosed Nuclei (%) [11]: 12%
Population Tubulin-Different-Phenotype (%) [11]: 57%
Total Cell Count [11]: 131
Population Apoptotic (%) [12]: 75%
Population Fragmented Nuclei (%) [12]: 56%
Population Healthy Nuclei (%) [12]: 36%
Population Hoechst High Intensity Objects (%) [12]: 2%
Population Membrane Permeable-Phenotype (%) [12]: 2%
Population Mitochondria Different-Phenotype (%) [12]: 18%
Population Mitotic Cells (%) [12]: 25%
Population Normal (%) [12]: 97%
Population Pyknosed Nuclei (%) [12]: 7%
Population Tubulin-Different-Phenotype (%) [12]: 84%
Total Cell Count [12]: 108
